Apaf1 inhib – human Apaf-1 inhibition; actives 0.71% (n = 330,000); reconstituted apoptosome caspase-3 activity, DEVD-Rh110 fluorescence; inhibition, % at 20 µM; O14727; active means inhibition of at least 40% at 20 µM
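Medium: Hepes buffer, pH 7.5 / System: biochemical Apaf-1 apoptosome reconstitution / Measured by: Rh110 fluorescence, excitation 480 nm, emission 540 nm / Times: compound with Apaf-1, dATP, procaspase-3 30 min, then 50 min reaction, room temperature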
PAFAH1B2 FP inh – PAFAH1B2 (human) inhibition | P68402 | recombinant PAFAH1B2, FP-rhodamine activity probe, fluorescence polarization | inhibition, % at 3.39 µM | actives 1.2% (n = 340,000) | AID 492953;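 active means inhibition above the mean of all tested compounds plus 3 SD, cut at about 24% in these data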
Target sequence (P68402 whole entry, looked up): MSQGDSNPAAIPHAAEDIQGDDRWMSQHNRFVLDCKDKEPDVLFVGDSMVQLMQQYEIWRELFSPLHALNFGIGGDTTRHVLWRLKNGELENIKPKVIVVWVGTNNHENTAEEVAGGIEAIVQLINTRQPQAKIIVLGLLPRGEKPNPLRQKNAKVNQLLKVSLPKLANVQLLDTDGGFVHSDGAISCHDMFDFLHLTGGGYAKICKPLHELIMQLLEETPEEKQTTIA
PAFAH2 FP inh – inhibitors of human PAFAH2; Q99487; recombinant PAFAH2, FP-rhodamine activity probe, fluorescence polarization; inhibition, % at 3.39 µM; actives 0.99% (n = 340,000); AID 492956;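 active means inhibition above the mean over all tested compounds plus 3 SD, cut at about 30% in these data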;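 further: inhibitors block probe labeling of enzyme so polarization drops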
pPAFAH FP inh – pPAFAH (human) enzyme inhibition; Q13093; recombinant pPAFAH, FP-rhodamine probe fluorescence polarization; inhibition, % at 3.39 µM; actives 1.5% (n = 330,000);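 active means inhibition above the mean inhibition across the screen plus 3 SD, cut at about 25% in these data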;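 further: inhibitors block binding of the rhodamine activity-based probe so polarization drops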
PREPL inhibitor – human PREPL enzyme inhibition. recombinant PREPL, fluorescence polarization activity-based probe. inhibition, % at 5.96 µM. actives 0.68% (n = 320,000). AID 2751; in the data active means inhibition above about 43%
PAFAH1B3 FP inh – inhibitors of human PAFAH1B3. inhibition, % at 3.39 µM. actives 0.28% (n = 340,000). recombinant PAFAH1B3, FP-rhodamine probe, fluorescence polarization. Q15102;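 active means inhibition above the screen-wide average of all tested compounds plus 3 SD, cut at about 25% in these data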
Target sequence (Q15102 whole entry, looked up): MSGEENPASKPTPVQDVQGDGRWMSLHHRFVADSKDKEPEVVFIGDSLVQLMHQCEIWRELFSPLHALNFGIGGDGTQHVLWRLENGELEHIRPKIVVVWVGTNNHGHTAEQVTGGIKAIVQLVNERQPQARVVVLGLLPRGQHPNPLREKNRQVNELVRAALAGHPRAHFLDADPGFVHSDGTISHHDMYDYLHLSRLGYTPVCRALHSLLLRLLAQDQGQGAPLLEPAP
PAFAH2 FP conf – confirmation of human PAFAH2 inhibitors | shares compounds with PAFAH2 FP inh | recombinant PAFAH2, FP-rhodamine activity probe, fluorescence polarization | inhibition, % at 3.39 µM | actives 65% (n = 2,300) | AID 493030;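 active means mean inhibition over three repeats above a set limit taken from the earlier primary screen, cut at about 30% in these data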;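 further: inhibitor blocks binding of rhodamine activity probe so polarization falls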
Of the large screens only hits and unclear results are named; the others gave an inactive call (follow-up assays come after a bar, where shown). An excerpt weighted towards active compounds, which were near 3.5% of everything screened.

Cc1ccc(S(=O)(=O)N2CCC(C(=O)NCc3ccncc3)CC2)cc1	none
CC1CCCC(NC(=O)COC(=O)/C=C/c2ccc(F)cc2)C1C (centres undefined)	PAFAH2 FP inh 65 | PAFAH2 FP conf 69
Cc1cccc(NC(=O)COC(=O)CC2CCCC2)c1C	PAFAH2 FP inh 52 (no result: pPAFAH FP inh, PREPL inhibitor) | PAFAH2 FP conf 38
COc1ccc(C(=O)NCC(=O)OCC(=O)NC23CC4CC(CC(C4)C2)C3)cc1	PAFAH2 FP inh 58 | PAFAH2 FP conf 44
O=C(OCc1nnc(-c2ccc(Br)cc2)o1)c1ccco1	PAFAH2 FP inh 54 | PAFAH2 FP conf 42
CC(=O)C1=C(O)C(=O)N(c2cc(C(C)(C)C)on2)C1c1ccc(Br)cc1 (centres undefined)	PAFAH2 FP inh 34 | PAFAH2 FP conf inactive
Cc1nn(-c2ccccc2)c(C)c1/C=C/C(=O)OCC(=O)Nc1ncc(Cl)cc1Cl	PAFAH2 FP inh 49 | PAFAH2 FP conf 55
Cc1cc(NC(=O)C(=O)NCc2cccc(Cl)c2)no1	none
CN(C)/C=C(\C=O)c1cccc(Cl)c1	none
Cc1ccc(C(=O)OCC(=O)Nc2cc(S(C)(=O)=O)ccc2Cl)cc1S(=O)(=O)N1CCCCC1	PAFAH2 FP inh 64 | PAFAH2 FP conf 54
COc1cccc(NC(=O)COC(=O)c2ccccc2C(=O)N2CCN(c3ccccc3)CC2)c1	PAFAH2 FP inh 54 | PAFAH2 FP conf 54
Cc1cc(Nc2cccc(Br)c2)c2ccccc2n1	PAFAH2 FP inh 50 | PAFAH2 FP conf inactive
CCOC(=O)C(C(=O)N(C)Cc1ccccc1)C1CCCCC1 (centres undefined)	none
CN1CCN(C(=O)c2ccc(CNS(=O)(=O)c3ccc(F)c(Cl)c3)cc2)CC1	none (no result: pPAFAH FP inh, PREPL inhibitor)
CC1CCN(C(=O)COC(=O)c2ccc(N3CCCC3=O)cc2)CC1	PAFAH2 FP inh 37 | PAFAH2 FP conf 30
COc1ccc(C(=O)Nc2ccccc2N2CCN(C(=O)c3ccccc3)CC2)cc1Br	none
Cc1ccc(C2C=NN(c3ccccc3)C2=O)cc1 (centres undefined)	none
COc1ccc(/C=C2\SC(=S)N(c3cccnc3)C2=O)cc1	none
Nc1cc(C(=O)OCC(=O)NCc2ccco2)ccc1Cl	PAFAH2 FP inh 36 | PAFAH2 FP conf 30
CCOC(=O)C1=C(CC)Nc2ccccc2N/C1=N\S(=O)(=O)c1ccccc1OC	none
O=C(O)c1ccc(N=c2oc3cc(O)ccc3cc2C(=O)NCc2ccccc2)cc1	PAFAH2 FP inh 54 | PAFAH2 FP conf 40
N#Cc1cccc(NC(=O)COC(=O)c2ccccc2Sc2ccccc2C#N)c1	PAFAH2 FP inh 45 | PAFAH2 FP conf 39
CCCCCCCCCCCCN1[C@@H](CC(=O)OC)c2cc(C(F)(F)F)ccc2S1(=O)=O	none
CCN1C(=O)c2ccc(-c3nc4ccccc4c(=O)o3)cc2C1=O	PAFAH2 FP inh 35 | PAFAH2 FP conf 63
O=c1cc(-c2ccc(O)c(O)c2)oc2ccc3ccccc3c12	PAFAH2 FP inh 35 (no result: pPAFAH FP inh, PREPL inhibitor) | PAFAH2 FP conf 47
Cc1cc(C(=O)NCCc2ccc(S(N)(=O)=O)cc2)c(C)o1	none
N#CC1=C(N)NC(=S)C(C(N)=O)C1c1ccccc1F (centres undefined)	none
O=C1C=C(Nc2ccc(O)cc2)C(=O)c2ccccc21	none
O=C1c2nc3ccccn3c2C(=O)N1Cc1ccccc1	PAFAH2 FP inh 38 | PAFAH2 FP conf inactive
O=C(c1ccc(S(=O)(=O)N2CCCC2)cc1)N(c1ccccc1)C1C=CS(=O)(=O)C1 (centres undefined)	none
CCCCOC(=O)c1ccc(NC(=O)COC(=O)c2ccc3ncsc3c2)cc1	PAFAH2 FP inh 61 | PAFAH2 FP conf 63
CSc1ccc(/C=C/C(=O)N2CCN(c3ccccn3)CC2)cc1	none
Cc1cc(C)n(-c2ccc(C(=O)OCC(=O)Nc3cc(S(C)(=O)=O)ccc3Cl)cc2)n1	PAFAH2 FP inh 36 | PAFAH2 FP conf inactive
COc1cc(NC(=O)Cc2cccc3ccccc23)c(C(=O)O)cc1OC	PAFAH2 FP inh 60 | PAFAH2 FP conf 40
CCc1ccc(NC(=O)CSc2nc3ccccc3c(=O)n2CCCC(=O)NCCCN2CCOCC2)cc1	PAFAH2 FP inh 196 | PAFAH2 FP conf inactive
CCOC(=O)N1CCC(Nc2c(NCCCN3CCN(C4CCCCC4)CC3)c(=O)c2=O)CC1	none
O=[N+]([O-])c1ccccc1CN1CCN(Cc2ccc3ccccc3c2)CC1	none
CCOC(=O)C1=CN(Cc2ccco2)S(=O)(=O)NC1c1ccc(Br)cc1F (centres undefined)	none (no result: PREPL inhibitor) | PAFAH2 FP conf inactive
N/C(CS(=O)(=O)c1ccccc1)=N\OC(=O)c1ccc(F)cc1	PAFAH2 FP inh 52 | PAFAH2 FP conf 40
Cc1ccc(NC(=S)Nc2cccc3ccccc23)cc1	none
COc1cc(N)c(Cl)cc1C(=O)OCC(=O)N(C)C1CCCCC1	PAFAH2 FP inh 55 | PAFAH2 FP conf 30
CN(Cc1nccs1)C(=O)C1CCC(=O)N(CCCc2ccccc2)C1 (centres undefined)	PAFAH2 FP inh 31 (no result: pPAFAH FP inh, PREPL inhibitor) | PAFAH2 FP conf inactive
Cc1cc2nn(-c3cccc4ccccc34)nc2cc1N	none
CC(C)C(=O)N(c1cc2sc(=O)oc2c2ccccc12)S(=O)(=O)c1cccs1	PAFAH2 FP inh 32 | PAFAH2 FP conf inactive
CC(C)(C)OC(=O)C[C@H]1C/C=C\C[C@H](CC(=O)N(CCO)Cc2ccccc2)C(=O)N[C@@H](c2ccccc2)COC1=O	none
Cc1ccc2nc(-c3ccccc3)oc(=O)c2c1	PAFAH2 FP inh 86 | PAFAH2 FP conf 69
Cc1n[nH]c(C)c1N1C(=O)c2cccc3cc(Br)cc(c23)C1=O	none
COc1cc2nc(COc3ccccc3[N+](=O)[O-])oc(=O)c2cc1OC	PAFAH2 FP inh 50 | PAFAH2 FP conf 69
O=C(CNC(=O)C12CC3CC(CC(C3)C1)C2)NCc1ccccc1	none
CCOc1ccc(-n2c(=O)c3sccc3n(CC(=O)NCCc3ccc(OC)c(OC)c3)c2=O)cc1	none
COc1ccc(C(=O)OCN2C(=O)c3ccccc3C2=O)cc1	PAFAH2 FP inh 37 | PAFAH2 FP conf inactive
O=C(OCC(=O)N1CCc2ccccc21)c1ccccc1[N+](=O)[O-]	none
Nc1ccccc1C(=O)/C=C/c1ccc2c(c1)OCO2	none
Cc1nc(N2CCN(S(=O)(=O)c3ccccc3)CC2)c2c3c(sc2n1)CC(C)CC3 (centres undefined)	none (no result: Apaf1 inhib, pPAFAH FP inh, PREPL inhibitor)
CC1CCN(C(=O)COC(=O)c2ccc3c(c2)OCO3)CC1	PAFAH2 FP inh 39 | PAFAH2 FP conf inactive
O=C(c1cc(-c2ccccc2Cl)on1)N1CCCC1	PAFAH2 FP inh 36 | PAFAH2 FP conf 35

Screening data deposited in PubChem by several laboratories.
